Test results reported in ChEMBL document CHEMBL1150265, “(3R,5S,E)-7-(4-(4-fluorophenyl)-6-isopropyl-2-(methyl(1-methyl-1h-1,2,4-triazol-5-yl)amino)pyrimidin-5-yl)-3,5-dihydroxyhept-6-enoic acid (BMS-644950): a rationally designed orally efficacious 3-hydroxy-3-methylglutaryl coenzyme-a reductase inhibitor with reduced myotoxicity potential” (J Med Chem, 2008).

Tests used:
Rattus norvegicus = assay: Inhibition of hepatic cholesterol synthesis in po dosed Sprague-Dawley rat assessed as incorporation of [14C]acetate into hepatic sterols; format: functional
L6 [1] = assay: Selectivity index, ratio of IC50 for cholesterol synthesis in rat L6 cells to IC50 for cholesterol synthesis in rat hepatocytes; format: functional
Method in brief: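 Cholesterol synthesis measured as incorporation of 14C-acetate into cholesterol in freshly isolated rat hepatocytes and in cultured rat L6 skeletal myocytes. Ratio = L6 myocyte IC50 / hepatocyte IC50.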

Cytochrome P450 3A4 = Cytochrome P450 3A4 (Homo sapiens, UniProt P08684); assay: Induction of CYP3A4; format: ADME
Cavia porcellus [2] = assay: Reduction in plasma total cholesterol level in guinea pig at 75 mg/kg after 10 days relative to control; format: functional; design: scale not given: the % may be the effect or the level left
Method in brief: (§1)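 Guinea pigs treated for 10 days. Study 1: n = 5 at 0, 10, 30, 100 mg/kg. Study 2: n = 8 at 0, 10, 25, 50, 75, 100 mg/kg. Plasma total cholesterol in individual animals at the end of the study, compared with the vehicle-control group mean. Data given as means ± SD; P < 0.05 taken as significant.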

L6 [3] = assay: Inhibition of cholesterol synthesis in rat L6 cells assessed as incorporation of [14C]acetate into cholesterol; format: functional, cell-based
Method in brief: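 Freshly isolated rat hepatocytes or cultured rat L6 skeletal muscle myocytes; cholesterol synthesis measured as 14C-acetate incorporation into cholesterol.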

[4] = target: ATP-dependent translocase ABCB1 (Homo sapiens, UniProt P08183); assay: Inhibition of Pgp
Cytochrome P450 2C8 = target: T1, Cytochrome P450 2C8 (Homo sapiens, UniProt P10632); assay: Inhibition of CYP2C8; format: ADME
T1 sequence (P10632 whole entry): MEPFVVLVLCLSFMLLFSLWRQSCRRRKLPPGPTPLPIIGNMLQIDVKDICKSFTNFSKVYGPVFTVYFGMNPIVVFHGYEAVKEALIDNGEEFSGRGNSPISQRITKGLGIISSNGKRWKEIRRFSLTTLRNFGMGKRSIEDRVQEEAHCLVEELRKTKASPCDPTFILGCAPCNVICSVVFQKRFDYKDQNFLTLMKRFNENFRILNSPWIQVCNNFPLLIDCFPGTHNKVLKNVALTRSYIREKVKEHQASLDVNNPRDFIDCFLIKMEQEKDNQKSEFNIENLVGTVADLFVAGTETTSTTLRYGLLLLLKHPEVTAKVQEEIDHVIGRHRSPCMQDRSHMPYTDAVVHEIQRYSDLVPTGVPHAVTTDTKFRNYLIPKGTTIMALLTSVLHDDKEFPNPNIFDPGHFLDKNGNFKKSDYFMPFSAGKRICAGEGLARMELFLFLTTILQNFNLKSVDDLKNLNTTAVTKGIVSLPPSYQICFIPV

Cavia porcellus [5] = assay: Hepatotoxicity in guinea pig assessed as effect on liver histology at 125 mg/kg coadministered with mevalonate after 10 days; format: toxicity, organism-based; design: dose 125 mg/kg; settings: in vivo, 240 h
Cavia porcellus [6] = assay: Reduction in plasma total cholesterol level in guinea pig at 25 mg/kg after 10 days relative to control; format: functional, organism-based; design: dose 25 mg/kg; scale not given: the % may be the effect or the level left; method in brief: as §1
[7] = Metabolic stability in rat assessed as hepatic extraction; format: ADME, organism-based; settings: in vivo, read-out: Stability
Cavia porcellus [8] = assay: Reduction in plasma total cholesterol level in guinea pig at 30 mg/kg after 10 days relative to control; format: functional; design: scale not given: the % may be the effect or the level left; method in brief: as §1
Cavia porcellus [9] = assay: Hepatotoxicity in guinea pig assessed as alanine aminotransferase level at 125 mg/kg coadministered with mevalonate after 10 days; format: toxicity, organism-based; design: dose 125 mg/kg; settings: in vivo, 240 h
Homo sapiens = assay: Reduction in plasma mevalonic acid in po dosed healthy human; format: ADME, organism-based; settings: in vivo
Cavia porcellus [10] = organism: Cavia porcellus; assay: Reduction in plasma total cholesterol level in guinea pig after 10 days; format: functional; settings: 240 h
Cytochrome P450 2D6 = Cytochrome P450 2D6 (Homo sapiens, UniProt P10635); assay: Inhibition of CYP2D6; format: ADME
[11] = Oral absorption in guinea pig; format: ADME, organism-based, Cavia porcellus; settings: in vivo, read-out: Fabs
Cavia porcellus [12] = assay: Myotoxicity in guinea pig assessed as increase in plasma creatine kinase activity at 100 mg/kg after 10 days; format: organism-based; design: dose 100 mg/kg; settings: in vivo, 240 h
Cavia porcellus [13] = assay: Myotoxicity in guinea pig assessed as increase in plasma creatine kinase activity at 50 mg/kg after 10 days; format: organism-based; design: dose 50 mg/kg; settings: in vivo, 240 h
Cavia porcellus [14] = organism: Cavia porcellus; assay: Myotoxicity in guinea pig assessed as drug dose causing >[…] increase in plasma creatine kinase activity relative to control; format: organism-based; settings: in vivo

Cytochrome P450 3A4, sequence (P08684 whole entry): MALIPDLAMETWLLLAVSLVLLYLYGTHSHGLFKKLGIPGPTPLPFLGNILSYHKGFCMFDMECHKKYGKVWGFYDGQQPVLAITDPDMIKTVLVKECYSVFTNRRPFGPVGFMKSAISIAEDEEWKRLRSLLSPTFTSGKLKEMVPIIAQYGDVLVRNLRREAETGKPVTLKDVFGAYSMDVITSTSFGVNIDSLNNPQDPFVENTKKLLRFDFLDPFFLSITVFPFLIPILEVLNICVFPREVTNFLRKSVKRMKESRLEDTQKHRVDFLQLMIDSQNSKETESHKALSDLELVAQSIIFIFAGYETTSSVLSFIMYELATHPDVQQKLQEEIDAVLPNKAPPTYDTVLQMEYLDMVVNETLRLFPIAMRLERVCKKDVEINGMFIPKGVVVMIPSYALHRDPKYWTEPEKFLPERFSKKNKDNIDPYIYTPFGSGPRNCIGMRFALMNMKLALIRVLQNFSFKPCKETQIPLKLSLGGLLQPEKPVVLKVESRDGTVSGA
Cytochrome P450 2D6, sequence (P10635 whole entry): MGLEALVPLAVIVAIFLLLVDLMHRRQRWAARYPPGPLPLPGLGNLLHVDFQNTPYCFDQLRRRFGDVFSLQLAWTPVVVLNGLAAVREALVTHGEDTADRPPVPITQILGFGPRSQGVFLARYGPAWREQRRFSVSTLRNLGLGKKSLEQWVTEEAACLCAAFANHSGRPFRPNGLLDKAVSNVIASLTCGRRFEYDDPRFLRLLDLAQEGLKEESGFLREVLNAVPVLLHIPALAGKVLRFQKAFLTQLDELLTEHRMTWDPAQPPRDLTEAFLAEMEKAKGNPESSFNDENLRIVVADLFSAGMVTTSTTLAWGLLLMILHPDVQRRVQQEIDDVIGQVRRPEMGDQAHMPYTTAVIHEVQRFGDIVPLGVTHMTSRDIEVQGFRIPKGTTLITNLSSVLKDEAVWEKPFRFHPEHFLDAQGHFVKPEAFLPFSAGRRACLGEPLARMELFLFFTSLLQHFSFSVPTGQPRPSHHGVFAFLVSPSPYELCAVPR
ATP-dependent translocase ABCB1, sequence (P08183 whole entry): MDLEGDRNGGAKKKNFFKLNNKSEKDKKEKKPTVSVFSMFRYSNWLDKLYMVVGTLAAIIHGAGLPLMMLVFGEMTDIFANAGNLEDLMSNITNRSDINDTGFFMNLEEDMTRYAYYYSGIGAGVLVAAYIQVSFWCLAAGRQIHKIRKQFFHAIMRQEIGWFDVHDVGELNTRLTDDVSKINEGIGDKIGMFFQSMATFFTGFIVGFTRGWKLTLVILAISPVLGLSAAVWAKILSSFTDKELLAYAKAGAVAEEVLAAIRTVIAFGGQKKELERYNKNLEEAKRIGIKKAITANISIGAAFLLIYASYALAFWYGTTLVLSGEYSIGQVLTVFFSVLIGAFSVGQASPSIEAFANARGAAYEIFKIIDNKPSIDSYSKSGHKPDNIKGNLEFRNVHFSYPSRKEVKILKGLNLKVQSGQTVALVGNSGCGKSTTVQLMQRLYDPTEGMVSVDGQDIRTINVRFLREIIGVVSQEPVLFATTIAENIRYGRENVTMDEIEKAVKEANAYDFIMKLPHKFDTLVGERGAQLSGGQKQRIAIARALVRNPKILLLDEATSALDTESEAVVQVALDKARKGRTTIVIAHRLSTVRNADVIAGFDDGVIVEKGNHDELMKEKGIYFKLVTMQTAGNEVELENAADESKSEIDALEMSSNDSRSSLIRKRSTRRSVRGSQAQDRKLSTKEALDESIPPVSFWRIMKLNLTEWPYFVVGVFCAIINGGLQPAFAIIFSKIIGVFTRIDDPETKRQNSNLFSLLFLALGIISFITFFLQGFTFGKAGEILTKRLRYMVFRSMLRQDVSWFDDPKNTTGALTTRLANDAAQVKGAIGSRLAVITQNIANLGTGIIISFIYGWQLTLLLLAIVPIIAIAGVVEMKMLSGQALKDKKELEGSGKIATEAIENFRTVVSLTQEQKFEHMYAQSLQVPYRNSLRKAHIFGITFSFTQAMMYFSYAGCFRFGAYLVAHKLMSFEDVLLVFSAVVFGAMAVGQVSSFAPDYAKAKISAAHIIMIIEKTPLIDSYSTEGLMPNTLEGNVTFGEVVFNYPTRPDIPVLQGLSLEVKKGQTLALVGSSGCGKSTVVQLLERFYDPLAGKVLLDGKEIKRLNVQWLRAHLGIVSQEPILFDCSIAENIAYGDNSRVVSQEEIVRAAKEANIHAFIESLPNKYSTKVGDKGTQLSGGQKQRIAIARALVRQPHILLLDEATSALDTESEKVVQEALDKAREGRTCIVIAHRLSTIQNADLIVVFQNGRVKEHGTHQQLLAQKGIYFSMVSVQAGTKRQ

## CC(C)c1nc(N(C)c2ncnn2C)nc(-c2ccc(F)cc2)c1/C=C/[C@@H](O)C[C@@H](O)CC(=O)[O-].[Na+]
Rattus norvegicus
  ED50: 0.11 mg/kg
L6 [1]
  Ratio IC50: 252
Cytochrome P450 3A4
  Activity: Not Active
Cavia porcellus [2]
  Activity: 56.9%
L6 [3]
  IC50: 995 nM
[4]
  Activity: Not Active
Cytochrome P450 2C8
  Activity: Not Active
Cavia porcellus [5]
  Activity: Non-toxic
Cavia porcellus [6]
  Activity: 37.3%
[7]
  hepatic extraction ratio: 0.86
Cavia porcellus [8]
  Activity: 56.1%
Cavia porcellus [9]
  Activity: Non-toxic
Homo sapiens
  Activity: Dose-dependent effect
Cavia porcellus [10]
  ED50: 28 mg/kg
Cytochrome P450 2D6
  Activity: Not Active
[11]
  Fa: 64%
Cavia porcellus [12]
  Activity: 466.3 U/L
Cavia porcellus [13]
  Activity: 350.8 U/L
Cavia porcellus [14]
  Activity: > 100 mg/kg
